High-throughput results deposited in PubChem BioAssay by The Scripps Research Institute Molecular Screening Center.
STAT1 act = increases IFN-gamma driven STAT1 reporter signal. actives 2.6% (n = 200,000). NIH 3T3 STAT1-luciferase reporter, luminescence; 100% = IFN-gamma alone, no compound. AID 932. activation (% of control), % at 5.5 µM;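 active = activation above the screen-wide mean activation plus 3 SD, cut at about 130% in these data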;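 note: raw ratio to IFN-gamma control signal so 100% means no change and 0% no light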
STAT3 inh = STAT3 signaling inhibition. actives 0.89% (n = 190,000). U3A cells, IL-6 STAT3-luciferase reporter, luminescence; host cell line lacks STAT1. AID 862. inhibition, % at 5.5 µM;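 active = inhibition above the mean inhibition across all screened compounds plus 3 SD, cut at about 44% in these data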;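 note: 0% = DMSO only wells and 100% = 100 µM nifuroxazide control wells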
STAT3 activator = STAT3 signaling activation; U3A cells, IL-6 STAT3-luciferase reporter, luminescence; 100% = signal with IL-6 EC80 alone; activation (% of control), % at 5.6 µM; actives 0.91% (n = 190,000);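 active = activation above the screen-wide mean of compound activation plus 3 SD, cut at about 130% in these data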;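 note: 0% = background luminescence of wells with medium and substrate only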
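Material: human STAT1-deficient U3A cells with stable STAT3-luciferase reporter / Probe or stimulus: IL-6 stimulus at 33 ng/mL final / Schedule: 1 h compound pre-exposure, 6 h IL-6 stimulation, 37 °C / Technique: luminescence / Read-out basis: percent of IL-6-only median luminescence / Control set: IL-6-only high control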
STAT1 blocker = reduces IFN-gamma driven STAT1 reporter signal. actives 0.35% (n = 200,000). inhibition, % at 5.5 µM. NIH 3T3 STAT1-luciferase reporter, luminescence;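 active = inhibition above a set limit, the mean inhibition across all tested compounds plus 3 SD, cut at about 34% in these data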;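 note: 0% = IFN-gamma with DMSO and 100% = IFN-gamma with 300 µM nifuroxazide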
STAT1 act conf = STAT1 activation, confirmation assay | shares compounds with STAT1 act | NIH 3T3 STAT1-luciferase reporter, IFN-gamma potentiation, luminescence; 100% = IFN-gamma EC80 alone, no compound | actives 97% (n = 1,200) | activation (% of control), % at 5.7 µM | AID 1262;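 active = activation above a set limit carried over from the earlier primary STAT1 screen, cut at about 140% in these data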;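 note: simple ratio to median IFN-gamma plus DMSO wells so 0% means no light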
NFkB act = activates NF-kappaB, counter-screen to STAT1 activators. shares compounds with STAT1 act. HEK293T NF-kB luciferase reporter, TNF-alpha stimulated, luminescence; 100% = TNF-alpha with vehicle only. activation (% of control), % at 5.7 µM. actives 43% (n = 1,200). AID 1306;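 active = activation above the mean of solvent-only control wells plus 3 SD, set per campaign, cut at about 130% in these data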;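 note: TNF-alpha given at a submaximal dose yielding about 80% of full reporter signal; values are well signal over median control so 100% means no change and 0% no light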
STAT3 act STAT1c = activates human STAT3, counter-screen to STAT1 activators. activation (% of control), % at 5.7 µM. actives 46% (n = 1,200). shares compounds with STAT1 act. AID 1316. U3A cells STAT3-luciferase reporter, IL-6, luminescence; cells lack STAT1; 100 = IL-6 alone, no compound effect;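 active = activation above the solvent-only control well mean plus 3 SD, set per plate batch, cut at about 110% in these data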;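 note: 0% = no luminescence and 100% = median IL-6 plus DMSO wells; higher means more STAT3 reporter activation so hits are non-selective activators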
The depositor's hits bear a star; . = no result shown. Shown are actives, neighbours in structure and some others; about 4.3% of the full set was active somewhere.

SMILES	STAT1 act	STAT3 inh	STAT3 activator	STAT1 blocker	STAT1 act conf	NFkB act	STAT3 act STAT1c
Cc1cnc(C(=O)Nc2ccc3c(c2)CCC3)cn1	121.9	37.0	75.2	-24.0	.	.	.
O=C(N/N=C\c1cn(-c2ccccc2)nc1-c1ccccc1)c1ccc(Br)o1	103.1	25.4	86.7	-3.5	.	.	.
COc1ccc(C(=O)NCC(=O)N/N=C/c2cccc(OC(=O)c3ccco3)c2)cc1OC	102.8	8.8	97.1	-5.4	.	.	.
CC(=O)C1=C(O)C(=O)N(CCc2ccccc2)C1c1ccccc1[N+](=O)[O-] (stereo unspecified)	95.6	-26.7	119.6	5.0	.	.	.
O=C(O)c1ccc(-c2nc(-c3ccc(Cl)cc3)cs2)cc1	180.6*	4.7	100.0	-85.8	240.7*	135.4*	134.9*
CCOC(=O)C1CCCN(C(=S)Nc2cccc(Cl)c2C)C1 (stereo unspecified)	98.1	-0.7	96.4	2.1	.	.	.
CC1CCc2nc(NC(=O)C3CCCO3)sc2C1 (stereo unspecified)	160.8*	11.7	89.5	-65.9	189.0*	102.5	96.4
O=C(NCCc1cccs1)c1ccc(Cl)c(Cl)c1	159.4*	3.3	97.8	-62.5	163.7*	129.7	107.0
CCOC(=O)CCSc1nc(-c2ccc3c(c2)OCO3)cc(C(F)(F)F)c1C#N	107.2	2.9	98.2	-7.9	.	.	.
Cc1cc(C)cc(NC(=O)C(OC(=O)c2sccc2C)c2ccccc2)c1 (stereo unspecified)	109.2	-11.3	105.4	-10.1	.	.	.
CC(Nc1ccc2c(c1)OCCO2)C(=O)N1c2ccccc2CC1C (stereo unspecified)	97.7	11.2	97.5	0.5	.	.	.
COc1cc(SC)ccc1C(=O)Nc1ccc2c(c1)OCO2	153.2*	8.8	92.8	-56.6	249.8*	135.6*	105.5
CCc1ccc(Nc2ncc3c(n2)CC(C)CC3=O)cc1 (stereo unspecified)	151.3*	17.1	91.0	-57.7	198.2*	128.2	106.8
NC(=S)n1[nH]c(-c2ccccc2)c(N=Nc2ccccc2C(=O)N2CCOCC2)c1=O	103.7	-0.7	103.6	-6.1	.	.	.
Cc1c(C(=O)OC2CCCC2)[nH]c2c1C(=O)CC(c1ccco1)C2 (stereo unspecified)	97.1	-25.1	119.6	0.2	.	.	.
Cn1c(/C=C/c2ccc([N+](=O)[O-])o2)nc2ccccc2c1=O	212.1*	11.8	93.0	-122.5	121.3	134.1*	103.2
O=C(Nc1ccc2sccc2c1)c1ccc(Cl)s1	192.4*	-10.1	108.4	-97.3	275.0*	138.3*	113.1*
O=C(Nc1nc2ccc(F)cc2s1)c1cccs1	159.0*	19.4	87.4	-60.1	246.1*	131.6	104.5
O=C(CSc1n[nH]c(=O)[nH]c1=O)NC1CC1	94.9	5.6	96.9	3.1	.	.	.
CCOc1ccc(N/C(C)=C\C(=O)c2ccc3c(c2)OCCO3)cc1	156.2*	14.4	90.4	-63.4	219.9*	134.0*	105.1
O=C(NCc1ccccc1Cl)c1ccc(S(=O)(=O)Nc2cccc(C(F)(F)F)c2)cc1	93.5	-10.8	109.1	7.2	.	.	.
COCCNc1nc(-c2cc3ccccc3o2)cs1	194.2*	5.8	93.9	-103.1	230.1*	125.5	104.8
COc1cc(SC)ccc1C(=O)Nc1ccon1	120.5	17.5	88.9	-22.1	.	.	.
CCOC(=O)c1sc2nc(CC(=O)OC)nc(NCCN(CC)CC)c2c1C	95.4	5.7	100.2	5.0	.	.	.
Cc1ccc(S(=O)(=O)Nc2ccc3c(c2)ncn3C(C)(C)C)cc1	91.2	7.5	99.0	9.9	.	.	.
SMILES	STAT1 act	STAT3 inh	STAT3 activator	STAT1 blocker	STAT1 act conf	NFkB act	STAT3 act STAT1c
O=c1[nH]c(=O)n(Cc2ccccc2)c2c1C(C(F)(F)F)(C(F)(F)F)N=C(c1ccco1)N2	100.3	9.6	95.4	-0.3	.	.	.
COc1ccc(/C=C/C(=O)Nc2cc(=O)n(C)c(=O)n2C)cc1	98.1	23.9	80.3	2.1	.	.	.
CC1=NN(c2ccccc2)C(=O)/C1=C/c1c(O)n(-c2ccc(F)cc2)[nH]c1=O	152.6*	-28.6	119.0	-57.7	176.6*	122.4	132.3*
O=C1c2cccc([N+](=O)[O-])c2C(=O)N1CCO	93.7	7.3	95.7	5.2	.	.	.
Cc1ccc(C(=O)Nc2ccc(S(=O)(=O)N3CCOCC3)cc2)cc1	91.3	6.3	96.5	9.8	.	.	.
COc1ccc(NC(=S)NCc2ccco2)c(OC)c1	99.3	4.2	96.4	4.5	.	.	.
COc1ccc(CNc2ccc3c(c2)nc(C)n3C)cc1	150.6*	11.4	92.2	-55.4	168.3*	127.1	115.5*
Cc1cc(/C=C2/NC(=O)N(c3ccccc3)C2=O)c(C)n1-c1cccnc1	151.0*	-10.2	112.4	-57.7	192.0*	131.5	118.9*
CN(C)S(=O)(=O)c1ccc(N2CCCC2)c(C(=O)NCC2CCCCC2)c1	99.8	7.3	95.2	-0.8	.	.	.
COc1ccc2nc(Nc3nc(C)c(C(C)=O)s3)sc2c1	163.7*	-7.7	110.1	-65.9	179.6*	132.3	101.3
COc1ccc(NC(=O)/C(Cl)=C(/Cl)S(=O)Cc2ccccc2Cl)cn1 (stereo unspecified)	346.0*	18.4	87.5	-267.9	291.7*	64.6	133.2*
Nc1nc(-c2cccnc2)nc2sc3c(c12)CCCC3	159.2*	5.9	97.8	-66.7	212.9*	146.2*	116.4*
CCN=C(NC#N)SCc1c(F)cccc1Cl	92.5	-6.5	110.1	8.5	.	.	.
Cc1ccc(NCc2nc3ccccc3n2C)cc1	152.7*	-25.9	126.6	-57.7	183.2*	133.1	189.7*
CN(C)S(=O)(=O)c1ccc2nc(NC(=O)c3cccs3)sc2c1	153.1*	-9.0	110.7	-57.8	178.7*	115.2	116.9*
COc1cc(NC(=S)NCCCN2CCOCC2)cc(OC)c1	102.6	2.6	100.0	-2.9	.	.	.
Cc1ccc(/C=C2\SC(N3CCN(C(c4ccccc4)c4ccccc4)CC3)=NC2=O)o1	88.3	11.9	92.1	13.0	.	.	.
CC1=NOC(=O)/C1=C\c1ccc(-c2ccc(Cl)c(C(=O)O)c2)o1	100.9	-2.0	103.7	-0.3	.	.	.
CCOC(=O)c1c(-c2ccccc2Cl)csc1NC(=O)c1cc(S(=O)(=O)N2CCOCC2)ccc1C	100.3	-3.4	102.8	-0.3	.	.	.
Nc1ccc2oc(-c3ccccc3Cl)nc2c1	151.4*	34.1	68.2	-56.4	202.8*	103.3	90.2
Oc1[nH]c2ccccc2c1C=Nc1ccc2c(c1)OCCO2	186.7*	37.0	70.2	-85.1	345.7*	136.6*	106.3
Cc1ccc2c(c1)C(=NC1CCCCC1)c1cc3ccccc3nc1-2	191.5*	-20.4	119.0	-102.4	208.2*	125.4	149.8*
c1ccc2c(c1)oc1c(Nc3ccc4c(c3)OCO4)ncnc12	157.7*	2.1	101.4	-63.2	202.2*	142.4*	109.6
Cc1ccc2nc(NC(=O)Cc3cccs3)sc2c1	153.8*	25.1	83.7	-58.3	180.0*	137.0*	86.5
